From PubChem BioAssay
M1 antagonist – blocks the rat M1 muscarinic receptor response to acetylcholine. P08482. CHO-M1 cells, Fluo-4 calcium, ACh EC80 antagonist mode; active compounds read low. B-score at 10 µM. 64,000 compounds, 3.4% hits. AID 628;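 active = calcium fluorescence response, raw or row-and-column corrected B-score, differing from the plate sample mean either way at a set confidence level, mostly lower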
AP complement – orthogonal test for alternative complement pathway inhibitors. 62,000 compounds, 0.08% hits. inhibition, % at 5 µM. Human serum alternative complement pathway, LPS-coated ELISA, C3 deposition; tested in compound mixtures;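 active = inhibition above 30% in each of the two pooled mixtures holding the compound, so the lower value exceeds 30%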
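Test system: human serum complement alternative pathway, C3 deposition onto LPS / Medium: Mg2+-EGTA GVB++ buffer containing human serum at 1:15 dilution / Probe or stimulus: Plate-bound LPS / Times: 1 h at 37 °C / Signal: ELISA with HRP anti-human C3 antibody, TMB substrate, absorbance 450 nm / Measure: percent inhibition / Repeats: two pool placements per compound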
Htt clearance – compounds clearing mutant huntingtin protein; HeLa Exon1htt(103Q)mCFP, aggregate imaging; zero = plate's median compound well; 47,000 compounds, 0.42% hits; AID 853; inhibition, % at 1.5 µM;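 active = inhibition of aggregate fluorescence above about 70%, also judged a hit by eye on the cell image, limit read from the data, passing the limit was not always enough; inconclusive = no rule stated for this call; inactive = not judged a hit on image review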;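 also: cells exposed to compound for three days before fixation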
D1 mod – allosterically modulates the human D1 dopamine receptor. P21728. HEK293 D1, CRE-luciferase, dopamine EC30 potentiation; actives deviate in either direction. B-score at 10 µM. 58,000 compounds, 5.9% hits;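 active = luminescence count or its row- and column-corrected plate score outside the 99.7% band of the plate's sample wells, on either side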
M1 ag – M1 muscarinic receptor agonism. CHO-M1 cells, Fluo-4 calcium fluorescence, agonist mode; active compounds read high. B-score at 10 µM. 64,000 compounds, 3% hits. AID 626;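 active = fluorescence rise, raw or as B-score row- and column-corrected plate score, outside the 99.7% band of its plate's samples, either direction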
M1 ag confirm – confirmation of rat M1 muscarinic receptor agonists; shares compounds with M1 ag; CHO-M1 cells, Fluo-4 calcium fluorescence, agonist mode; actives lie on both sides; fluorescence change (max-min) at 10 µM; 1,700 compounds, 19% hits;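 active = fluorescence change differs from the solvent-only DMSO control mean at a set confidence level in both duplicate runs; inconclusive = differs from solvent-only control mean in just one of two runs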;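 also: an EC20 dose of acetylcholine follows compound addition during the same imaging run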
M4 ag counter – counter-screen for M1 agonists: activity at rat M4 receptor | shares compounds with M1 ag | CHO M4/Gqi5 cells, Fluo-4 calcium fluorescence, agonist mode; actives lie on both sides | fluorescence change (max-min) at 10 µM | 1,700 compounds, 9% hits | AID 1741;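 active = fluorescence change differing from the plate's solvent-only control wells at 99.7% confidence in both duplicates, whether higher or lower; inconclusive = differs from solvent controls in only one of two duplicates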
Target sequence (P08485 whole entry, looked up): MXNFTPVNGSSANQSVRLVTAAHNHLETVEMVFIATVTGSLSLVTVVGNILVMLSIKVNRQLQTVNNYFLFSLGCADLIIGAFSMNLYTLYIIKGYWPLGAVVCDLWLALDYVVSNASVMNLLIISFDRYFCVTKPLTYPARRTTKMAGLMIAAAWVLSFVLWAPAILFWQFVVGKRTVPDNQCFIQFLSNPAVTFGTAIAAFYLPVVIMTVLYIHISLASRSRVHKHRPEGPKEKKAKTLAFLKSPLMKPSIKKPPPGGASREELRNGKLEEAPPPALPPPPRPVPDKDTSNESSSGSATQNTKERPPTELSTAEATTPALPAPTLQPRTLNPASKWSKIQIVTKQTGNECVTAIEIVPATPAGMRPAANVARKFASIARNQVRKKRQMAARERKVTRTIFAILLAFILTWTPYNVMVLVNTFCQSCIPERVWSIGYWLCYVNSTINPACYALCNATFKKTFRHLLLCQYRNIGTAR
Each line names hits and unclear results; the compound was inactive in the other large screens (follow-up assays come after a bar, where shown). Most compounds without a hit are left out; they make up all but 9% or so of the library.

COc1cccc(NC(=O)C2CCCN(S(=O)(=O)c3cccc4cccnc34)C2)c1 (centres undefined)	Htt clearance inconclusive, M1 ag 3.11 | M1 ag confirm inconclusive | M4 ag counter inactive
O=C(Cn1cnc2ccccc2c1=O)NCc1ccco1	none
N#CC1=C(N)SC(N)=C(C#N)C1CCC1CCCCC1	M1 ag 6.31 | M1 ag confirm inactive | M4 ag counter inactive
COC(=O)c1cc(CSc2nnc(-c3ccccc3)c(-c3ccccc3)n2)oc1C	none
CCn1c(C)nc2cc(S(=O)(=O)C(F)(F)C(F)C(F)(F)F)ccc21 (centres undefined)	M1 ag 4.75 (no result: Htt clearance) | M1 ag confirm inactive | M4 ag counter inconclusive
O=C(CN(Cc1ccc2c(c1)OCO2)C(=O)CSc1nc2ccccc2o1)NC1CCCCC1	none
CCN(CC)C(=O)CSc1nnc(-c2cccnc2)n1CCc1ccccc1	M1 ag 8.29 (no result: Htt clearance) | M1 ag confirm inactive | M4 ag counter inactive
Cc1ccc(S(=O)(=O)CC(C)N2CCN(C3CCCCC3)CC2)cc1 (centres undefined)	none (no result: M1 antagonist, AP complement, D1 mod, M1 ag)
Cc1nc2ccc(NC(=O)N3CCCCC3)cc2nc1C	none (no result: M1 antagonist, AP complement, D1 mod, M1 ag)
CCCCn1c(NC(=O)c2ccccc2Cl)c(C#N)c2nc3ccccc3nc21	M1 ag 19.7 (no result: Htt clearance) | M1 ag confirm 58.7 | M4 ag counter inactive
C=CCn1cnc2c(c1=O)c1nc3ccccc3nc1n2-c1ccc(Cl)cc1	none (no result: AP complement, Htt clearance)
CCn1nc(C)c(/C=C2\CCCC3=C2OC(N)=C(C#N)C3c2c(C)nn(CC)c2C)c1C (centres undefined)	M1 ag 14 (no result: Htt clearance) | M1 ag confirm 100 | M4 ag counter inconclusive
CCCC/C(C)=N/NC(=O)C(=O)NCCc1ccccc1	none (no result: M1 antagonist, AP complement, D1 mod, M1 ag)
Cc1ccc(S(=O)(=O)NCCN=C(CN2CCCC2)NS(=O)(=O)c2ccc(C)cc2)cc1	none (no result: Htt clearance)
CCOC(=O)c1c(NC(=O)CN2CCOCC2)sc2c1CCCC2	none (no result: Htt clearance)
Cc1nnc(C)n1/N=C/c1cc(Br)cc(Br)c1O	M1 ag 27 (no result: Htt clearance, D1 mod) | M1 ag confirm 143 | M4 ag counter inconclusive
Cc1ccc(CNC(=O)C2CCC(CNc3c(N4CCOCC4)c(=O)c3=O)CC2)cc1 (centres undefined)	none (no result: M1 antagonist, AP complement, D1 mod, M1 ag)
CCc1nc(N[C@@H](Cc2c[nH]c3ccccc23)C(=O)O)c2oc3ccccc3c2n1	none (no result: Htt clearance)
O=C(CSc1n[nH]c(=O)n1C1CC1)Nc1cc(Cl)ccc1Oc1ccccc1	M1 antagonist -2.73, Htt clearance 84.2, M1 ag 6.89 | M1 ag confirm inactive | M4 ag counter inactive
C=CCn1c2ccccc2c2nnc(SCc3ccc4nonc4c3)nc21	M1 ag 2.27 | M1 ag confirm inactive | M4 ag counter inactive
CCOc1ccc(Nc2nc(Cc3nnc(SCC(=O)c4ccc(C)c(C)c4)o3)cs2)cc1	none (no result: M1 antagonist, AP complement, D1 mod, M1 ag)
COc1ccc(-c2noc(CCC(=O)NCCN3CCN(c4ccccc4F)CC3)n2)cc1	D1 mod -2.8, M1 ag 5 (no result: Htt clearance) | M1 ag confirm inactive | M4 ag counter inactive
COc1ccc(S(=O)(=O)Cc2ccc(C(=O)NCCc3ccc(S(N)(=O)=O)cc3)o2)cc1	M1 ag 3.8 | M1 ag confirm inconclusive | M4 ag counter inactive
CCOC(=O)C1CCN(C(=O)Nc2ccc3nc(-c4ccco4)c(-c4ccco4)nc3c2)CC1	M1 antagonist -12, M1 ag 84 | M1 ag confirm 392 | M4 ag counter inconclusive
Cc1ccc(-c2nc3cc(N)ccc3o2)cc1	D1 mod -3.72, M1 ag 2.41 (no result: Htt clearance) | M1 ag confirm inactive | M4 ag counter inactive
N#Cc1nc(-c2ccco2)oc1NCc1cccnc1	none
COc1cc(OC)cc(-c2nnc(SCc3c(F)cccc3Cl)o2)c1	M1 ag -2.79 (no result: Htt clearance) | M1 ag confirm inconclusive | M4 ag counter inactive
COC(=O)C(C)Oc1ccc(=O)[nH]n1 (centres undefined)	none
CCOC(=O)c1sc2nc(N3CCOCC3)c3c(c2c1N)CCC3	M1 ag 2.02 | M1 ag confirm inconclusive | M4 ag counter inactive
CCOC(=O)N1CCC(NC(=O)CSCc2nc(-c3ccc(OC)c(OC)c3)oc2C)CC1	none
O=C(C1CCCN(S(=O)(=O)c2cccc3nsnc23)C1)N1CCN(c2ccccn2)CC1 (centres undefined)	M1 ag 3.15 | M1 ag confirm inactive | M4 ag counter inactive
O=C(c1ccco1)N1CCN(C(=O)C(Sc2ccccc2)c2ccccc2)CC1 (centres undefined)	M1 ag 3.85 | M1 ag confirm inconclusive | M4 ag counter inactive
